Compound activity from PubChem.
Most compounds without a hit are left out; they make up all but 2.1% or so of the library.
APOBEC3G inh – APOBEC3G (human) deaminase inhibition | recombinant A3G, ssDNA deamination FAM/TAMRA fluorescence | inhibition, % at 20 µM | Q9HC16 | AID 493012 | actives 0.28% (n = 330,000);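 active means inhibition of at least 40% at 20 µM, with no more than 30% in the related APOBEC3A deaminase screen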;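 further: plate controls were DMSO wells with A3G for no effect and wells lacking A3G enzyme for full effect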
Target sequence (Q9HC16 whole entry, looked up): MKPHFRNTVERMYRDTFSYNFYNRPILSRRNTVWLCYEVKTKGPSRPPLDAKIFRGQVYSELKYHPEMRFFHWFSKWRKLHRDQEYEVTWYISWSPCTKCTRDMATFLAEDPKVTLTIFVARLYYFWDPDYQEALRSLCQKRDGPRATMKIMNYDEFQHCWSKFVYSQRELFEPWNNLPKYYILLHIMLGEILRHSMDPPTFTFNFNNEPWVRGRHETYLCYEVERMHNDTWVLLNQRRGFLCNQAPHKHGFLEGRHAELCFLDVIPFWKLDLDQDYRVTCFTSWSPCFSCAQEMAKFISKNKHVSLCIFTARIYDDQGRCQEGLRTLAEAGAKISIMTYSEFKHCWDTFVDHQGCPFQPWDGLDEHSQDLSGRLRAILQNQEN
C2C12 statin – suppressors of simvastatin-induced myotoxicity in C2C12 myotubes; ATP luminescence, 48 h; scaled: DMSO 0, geranylgeraniol control 100; actives 0.78% (n = 330,000); rescue of ATP level, % at 7.49 µM;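 active means mean ATP rescue above about 67%, or every replicate alone reaching that limit, limit read from the data, passing the limit was not always enough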;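 further: myotubes were challenged with 10 µM simvastatin during compound exposure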
ASAP1 GAP inh – inhibitors of human ASAP1 ArfGAP activity; ASAP1-stimulated ARF1 GTP hydrolysis, GDP FP detection; Q9ULH1; actives 0.19% (n = 360,000); inhibition, % at 16.5 µM; AID 624377; in the data active means inhibition above about 25%;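 further: 0% = vehicle with enzyme and substrate and 100% = no enzyme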
ARFGAP1 inh – inhibits rat ARF GTPase activating protein 1 | Q62848 | inhibition, % at 16.5 µM | AID 651572 | Arfgap1-stimulated ARF1 GTP hydrolysis, GDP FP detection | actives 0.26% (n = 360,000);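 active means inhibition above a per-plate limit, mean inhibition of low control wells plus 3 SD, cut at about 25% in these data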;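 further: 0% = DMSO wells with enzyme and 100% = wells lacking Arfgap1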
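material = rat Arfgap1 catalytic domain, aa 1-136 | also added = human ARF1(Δ1-17)-GTP substrate | compound dosing = one concentration, 16.5 µM, DMSO 1.26% | times = GTP hydrolysis reaction 2 h at 25 °C | measured by = FP, GDP Alexa 633 tracer displaced from anti-GDP antibody, 620/688 nm | evaluation = percent inhibition of Arfgap1-stimulated GTP hydrolysis | replication = single well per compound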
Mot1-301 SUMO – SUMOylation pathway inhibition by Mot1-301 growth rescue; growth rescue, % at 18.8 µM; actives 1% (n = 320,000); S. cerevisiae Mot1-301 growth rescue, ATP luminescence, 38.5C; percent above DMSO median, 100 means doubled;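 active means every valid replicate shows activation above 250% relative to neutral control wells; inactive means the rest, any valid replicate at or below 250%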;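 further: OY570 slx delta 5 strain wells were the positive control but not used for scaling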
APOBEC3A inh – inhibitors of human APOBEC3A DNA deaminase. recombinant A3A, FAM/TAMRA ssDNA deamination fluorescence. inhibition, % at 20 µM. actives 0.41% (n = 330,000);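 active means at least 40% inhibition at 20 µM here, with at most 30% in a related deaminase screen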;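 further: plate controls were A3A with DMSO for no effect and wells lacking A3A enzyme for full effect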
Yeast Mot1 SUMO – inhibits SUMO pathway, affecting Mot1-301 yeast growth; shares compounds with Mot1-301 SUMO; S. cerevisiae Mot1-301 galactose growth, ATP luminescence, 24 h; -100 = growth of slx-deleted rescue strain; growth activity, percent, % at 42 µM; 2,300 tested, under 10 active; AID 493004;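 active means Signal drops as the depositor expects, and the fitted half-maximal dose is no more than ten times the top valid tested dose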;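 further: more negative values mean stronger growth rescue toward the control strain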
Active calls of the source: *.

Results for O=C(O)CCC(=O)Nc1cccc(C(=O)Nc2ccc(Br)cc2)c1 ?
APOBEC3G inh: -8; C2C12 statin: -4; ASAP1 GAP inh: -5; ARFGAP1 inh: 2; Mot1-301 SUMO: 796*; APOBEC3A inh: -2; Yeast Mot1 SUMO: 0

How did O=C(COc1ccc(Cl)cc1)OCC(=O)N1CCCCCC1 do in these assays?
APOBEC3G inh: -2; ASAP1 GAP inh: 1; ARFGAP1 inh: -5; Mot1-301 SUMO: 12; APOBEC3A inh: -9

What do the screens show for `COCCNC(=O)C[C@H]1C[C@H]2c3cc(NC(=O)C4CCC4)ccc3O[C@H]2[C@H](CO)O1`?
C2C12 statin: -7

How did CC(NC(=O)c1cnc2n(c1=O)CCS2)c1ccccc1 (stereo not given) do in these assays?
APOBEC3G inh: -2; ASAP1 GAP inh: -1; ARFGAP1 inh: 2; Mot1-301 SUMO: 994*; APOBEC3A inh: 1; Yeast Mot1 SUMO: 0

Results for Cc1ccc(-c2cn(S(=O)(=O)c3cccc4nsnc34)nc2N)cc1 ?
APOBEC3G inh: -5; C2C12 statin: 7; ASAP1 GAP inh: -5; ARFGAP1 inh: -7; Mot1-301 SUMO: 1; APOBEC3A inh: -2

Results for CC=Cc1ccc2n(c1=O)C[C@@H]1[C@@H](CO)[C@H](C(=O)NCCc3cn(C)cn3)N(C(=O)C3CC3)[C@H]21 (mixture of isomers) ?
C2C12 statin: -7

What do the screens show for `C[C@H]1CN([C@@H](C)CO)C(=O)c2cc(-c3ccc(C(=O)N(C)C)cc3)cnc2O[C@@H]1CN(C)C(=O)c1ccncc1`?
C2C12 statin: 6

How did C[C@H](O)C#Cc1cnc2c(c1)C(=O)N([C@H](C)CO)C[C@@H](C)[C@H](CN(C)C(=O)c1ccccc1F)O2 do in these assays?
C2C12 statin: -2

What do the screens show for `COc1ccc(-c2cc(CC3(C(=O)O)CCN(C(=O)OC(C)(C)C)CC3)on2)c(OC)c1`?
APOBEC3G inh: -8; C2C12 statin: -3; ASAP1 GAP inh: -9; ARFGAP1 inh: -1; Mot1-301 SUMO: 381*; APOBEC3A inh: -6; Yeast Mot1 SUMO: 1

Results for CCN(CC)c1ccc(Nc2cc3n(c(=O)n2)CCc2cc(OC)c(OC)cc2-3)cc1 ?
APOBEC3G inh: 1; ASAP1 GAP inh: -2; ARFGAP1 inh: 3; Mot1-301 SUMO: active; APOBEC3A inh: 0; Yeast Mot1 SUMO: 0

Results for CCNC(=O)C[C@@H]1CC[C@@H]2[C@@H](COc3ccc(NC(=O)Nc4cccc(C)c4)cc3C(=O)N2C)O1 ?
C2C12 statin: 12

How did COc1ccc(CCN2CC(C(=O)N(C)CC(=O)Nc3cccc(F)c3)CC2=O)cc1OC (stereo not given) do in these assays?
APOBEC3G inh: 4; C2C12 statin: 0; ASAP1 GAP inh: -7; ARFGAP1 inh: 9; Mot1-301 SUMO: 451*; APOBEC3A inh: 1; Yeast Mot1 SUMO: 0

Results for C[C@@H]1CN([C@H](C)CO)C(=O)c2cc(NC(=O)CCC(F)(F)F)ccc2O[C@H]1CN(C)S(=O)(=O)c1cn(C)cn1 ?
C2C12 statin: 18

Results for Cc1ccc(NS(=O)(=O)c2c(C)[nH]c(C)c2C(=O)N2CCCCC2)c(Cl)c1 ?
APOBEC3G inh: -4; C2C12 statin: 10; ASAP1 GAP inh: -3; ARFGAP1 inh: 0; Mot1-301 SUMO: 477*; APOBEC3A inh: -2; Yeast Mot1 SUMO: 0

How did CN(C)CC(=O)N[C@@H]1CC[C@@H](CCn2cc(C3CC3)nn2)O[C@@H]1CO do in these assays?
C2C12 statin: 2

Results for O=C(NCCN1CCOCC1)Nc1ccc(Cl)cc1Cl ?
APOBEC3G inh: 0; C2C12 statin: -3; ASAP1 GAP inh: -6; ARFGAP1 inh: 10; Mot1-301 SUMO: 901*; APOBEC3A inh: 7; Yeast Mot1 SUMO: 1
